Data reported in ChEMBL document CHEMBL5058577, “EUbOPEN Chemogenomics Library 2 (Multiplex)” (2022).

Test system: U2OS
Experiment: Multiplex assay against U2OS
Assay type: toxicity, cell-based
Details: human
Summary of the method: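 At seeding, live cells were stained with Hoechst33342, BioTracker Green Microtubule Cytoskeleton Dye, MitoTracker Red and Annexin V Alexa Fluor 680. After compound addition they were imaged on a CQ1 microscope at 37°C and 5% CO2, and CellPathfinder machine-learning gating sorted them into Hoechst high-intensity objects or normal cells, with normal cells further split into healthy, pyknosed or fragmented nuclei and pyknosed cells into mitotic or apoptotic. Tubulin, mitochondrial-mass and membrane-permeability phenotypes are given as per cents of cells with healthy nuclei.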

[1] = 12 h, 1 µM, compound concentration 1 uM, replicate 1
[2] = 12 h, 1 µM, compound concentration 1 uM, replicate 2
[3] = 12 h, 10 µM, compound concentration 10 uM, replicate 1
[4] = 12 h, 10 µM, compound concentration 10 uM, replicate 2
[5] = 24 h, 1 µM, compound concentration 1 uM, replicate 1
[6] = 24 h, 1 µM, compound concentration 1 uM, replicate 2
[7] = 24 h, 10 µM, compound concentration 10 uM, replicate 1
[8] = 24 h, 10 µM, compound concentration 10 uM, replicate 2
[9] = 48 h, 1 µM, compound concentration 1 uM, replicate 1
[10] = 48 h, 1 µM, compound concentration 1 uM, replicate 2
[11] = 48 h, 10 µM, compound concentration 10 uM, replicate 1
[12] = 48 h, 10 µM, compound concentration 10 uM, replicate 2

O=C1[C@H](Cc2ccc(O)cc2)N2C(=O)CCN(C(=O)NCc3ccccc3)[C@H]2CN1Cc1cccc2ccccc12
Population Apoptotic (%) [1]: 91%
Population Fragmented Nuclei (%) [1]: 13%
Population Healthy Nuclei (%) [1]: 74%
Population Hoechst High Intensity Objects (%) [1]: 4%
Population Membrane Permeable-Phenotype (%) [1]: 4%
Population Mitochondria Different-Phenotype (%) [1]: 1%
Population Mitotic Cells (%) [1]: 8%
Population Normal (%) [1]: 96%
Population Pyknosed Nuclei (%) [1]: 12%
Population Tubulin-Different-Phenotype (%) [1]: 1%
Total Cell Count [1]: 200
Population Apoptotic (%) [2]: 84%
Population Fragmented Nuclei (%) [2]: 21%
Population Healthy Nuclei (%) [2]: 66%
Population Hoechst High Intensity Objects (%) [2]: 0%
Population Membrane Permeable-Phenotype (%) [2]: 5%
Population Mitochondria Different-Phenotype (%) [2]: 8%
Population Mitotic Cells (%) [2]: 15%
Population Normal (%) [2]: 99%
Population Pyknosed Nuclei (%) [2]: 11%
Population Tubulin-Different-Phenotype (%) [2]: 4%
Total Cell Count [2]: 113
Population Apoptotic (%) [3]: 60%
Population Fragmented Nuclei (%) [3]: 32%
Population Healthy Nuclei (%) [3]: 50%
Population Hoechst High Intensity Objects (%) [3]: 3%
Population Membrane Permeable-Phenotype (%) [3]: 55%
Population Mitochondria Different-Phenotype (%) [3]: 35%
Population Mitotic Cells (%) [3]: 40%
Population Normal (%) [3]: 96%
Population Pyknosed Nuclei (%) [3]: 17%
Population Tubulin-Different-Phenotype (%) [3]: 55%
Total Cell Count [3]: 207
Population Apoptotic (%) [4]: 72%
Population Fragmented Nuclei (%) [4]: 19%
Population Healthy Nuclei (%) [4]: 67%
Population Hoechst High Intensity Objects (%) [4]: 6%
Population Membrane Permeable-Phenotype (%) [4]: 38%
Population Mitochondria Different-Phenotype (%) [4]: 47%
Population Mitotic Cells (%) [4]: 27%
Population Normal (%) [4]: 93%
Population Pyknosed Nuclei (%) [4]: 13%
Population Tubulin-Different-Phenotype (%) [4]: 43%
Total Cell Count [4]: 88
Population Apoptotic (%) [5]: 80%
Population Fragmented Nuclei (%) [5]: 13%
Population Healthy Nuclei (%) [5]: 73%
Population Hoechst High Intensity Objects (%) [5]: 2%
Population Membrane Permeable-Phenotype (%) [5]: 4%
Population Mitochondria Different-Phenotype (%) [5]: 1%
Population Mitotic Cells (%) [5]: 19%
Population Normal (%) [5]: 97%
Population Pyknosed Nuclei (%) [5]: 13%
Population Tubulin-Different-Phenotype (%) [5]: 2%
Total Cell Count [5]: 242
Population Apoptotic (%) [6]: 88%
Population Fragmented Nuclei (%) [6]: 14%
Population Healthy Nuclei (%) [6]: 71%
Population Hoechst High Intensity Objects (%) [6]: 1%
Population Membrane Permeable-Phenotype (%) [6]: 7%
Population Mitochondria Different-Phenotype (%) [6]: 5%
Population Mitotic Cells (%) [6]: 11%
Population Normal (%) [6]: 98%
Population Pyknosed Nuclei (%) [6]: 14%
Population Tubulin-Different-Phenotype (%) [6]: 4%
Total Cell Count [6]: 127
Population Apoptotic (%) [7]: 65%
Population Fragmented Nuclei (%) [7]: 34%
Population Healthy Nuclei (%) [7]: 42%
Population Hoechst High Intensity Objects (%) [7]: 3%
Population Membrane Permeable-Phenotype (%) [7]: 25%
Population Mitochondria Different-Phenotype (%) [7]: 23%
Population Mitotic Cells (%) [7]: 34%
Population Normal (%) [7]: 96%
Population Pyknosed Nuclei (%) [7]: 22%
Population Tubulin-Different-Phenotype (%) [7]: 25%
Total Cell Count [7]: 214
Population Apoptotic (%) [8]: 85%
Population Fragmented Nuclei (%) [8]: 29%
Population Healthy Nuclei (%) [8]: 54%
Population Hoechst High Intensity Objects (%) [8]: 5%
Population Membrane Permeable-Phenotype (%) [8]: 36%
Population Mitochondria Different-Phenotype (%) [8]: 38%
Population Mitotic Cells (%) [8]: 14%
Population Normal (%) [8]: 94%
Population Pyknosed Nuclei (%) [8]: 16%
Population Tubulin-Different-Phenotype (%) [8]: 42%
Total Cell Count [8]: 91
Population Apoptotic (%) [9]: 81%
Population Fragmented Nuclei (%) [9]: 15%
Population Healthy Nuclei (%) [9]: 73%
Population Hoechst High Intensity Objects (%) [9]: 3%
Population Membrane Permeable-Phenotype (%) [9]: 2%
Population Mitochondria Different-Phenotype (%) [9]: 2%
Population Mitotic Cells (%) [9]: 18%
Population Normal (%) [9]: 96%
Population Pyknosed Nuclei (%) [9]: 11%
Population Tubulin-Different-Phenotype (%) [9]: 3%
Total Cell Count [9]: 326
Population Apoptotic (%) [10]: 95%
Population Fragmented Nuclei (%) [10]: 16%
Population Healthy Nuclei (%) [10]: 67%
Population Hoechst High Intensity Objects (%) [10]: 5%
Population Membrane Permeable-Phenotype (%) [10]: 3%
Population Mitochondria Different-Phenotype (%) [10]: 0%
Population Mitotic Cells (%) [10]: 4%
Population Normal (%) [10]: 94%
Population Pyknosed Nuclei (%) [10]: 15%
Population Tubulin-Different-Phenotype (%) [10]: 5%
Total Cell Count [10]: 168
Population Apoptotic (%) [11]: 82%
Population Fragmented Nuclei (%) [11]: 37%
Population Healthy Nuclei (%) [11]: 43%
Population Hoechst High Intensity Objects (%) [11]: 5%
Population Membrane Permeable-Phenotype (%) [11]: 28%
Population Mitochondria Different-Phenotype (%) [11]: 16%
Population Mitotic Cells (%) [11]: 17%
Population Normal (%) [11]: 94%
Population Pyknosed Nuclei (%) [11]: 19%
Population Tubulin-Different-Phenotype (%) [11]: 19%
Total Cell Count [11]: 252
Population Apoptotic (%) [12]: 81%
Population Fragmented Nuclei (%) [12]: 33%
Population Healthy Nuclei (%) [12]: 46%
Population Hoechst High Intensity Objects (%) [12]: 4%
Population Membrane Permeable-Phenotype (%) [12]: 22%
Population Mitochondria Different-Phenotype (%) [12]: 20%
Population Mitotic Cells (%) [12]: 18%
Population Normal (%) [12]: 95%
Population Pyknosed Nuclei (%) [12]: 20%
Population Tubulin-Different-Phenotype (%) [12]: 18%
Total Cell Count [12]: 111
